Reference: ChEMBL document CHEMBL4052830, “Dual Nicotinic Acetylcholine Receptor α4β2 Antagonists/α7 Agonists: Synthesis, Docking Studies, and Pharmacological Evaluation of Tetrahydroisoquinolines and Tetrahydroisoquinolinium Salts” (J Med Chem, 2018)
Calls of active or inactive are those of the source. The rule behind the calls is not given here.

What was measured:
[1] = molecular target: Neuronal acetylcholine receptor; alpha4/beta2 (Rattus norvegicus, UniProt P09483+P12390); test: Displacement of [3H]epibatidine from rat alpha4beta2 nAChR expressed in HEK293 cell membranes after 4 hrs by scintillation counting method
In short: (§1)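 Membranes from HEK293 lines stably expressing α3β4, α4β4 or α4β2 nAChR, [3H]epibatidine competition binding. Ki came from concentration-inhibition curves. Means of 3–5 experiments in duplicate.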

[2] = molecular target: Neuronal acetylcholine receptor; alpha4/beta4 (Rattus norvegicus, UniProt P09483+P12392); test: Displacement of [3H]epibatidine from rat alpha4beta4 nAChR expressed in HEK293 cell membranes after 4 hrs by scintillation counting method; in short: as §1
[3] = molecular target: T1, Neuronal acetylcholine receptor; alpha3/beta4 (Rattus norvegicus, UniProt P04757+P12392); test: Displacement of [3H]epibatidine from rat alpha3beta4 nAChR expressed in HEK293 cell membranes after 4 hrs by scintillation counting method; in short: as §1
[4] = molecular target: T1, Neuronal acetylcholine receptor; alpha3/beta4; test: Antagonist activity at rat alpha3beta4 nAChR expressed in HEK293 cells assessed as inhibition of (S)-nicotine-induced […] response measured up to 90 secs by FMP assay; format: cell-based
In short: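 Rat α3β4 nAChR in stably expressing HEK293 cells, FLIPR Membrane Potential Blue assay. Antagonist mode against (S)-nicotine at EC70–EC90. IC50 derived from concentration-inhibition curves. Means of 3–5 experiments in duplicate.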

[5] = molecular target: Nicotinic acetylcholine receptor alpha-4/beta-2 (Mus musculus, UniProt Q8R493+Q9ERK7); test: Antagonist activity at mouse alpha4beta2 nAChR expressed in HEK293 cells assessed as inhibition of (S)-nicotine-induced […] response measured up to 90 secs by FMP assay; format: cell-based
In short: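 Mouse α4β2 nAChR in stably expressing HEK293T cells, FLIPR Membrane Potential Blue assay. IC50 came from concentration-inhibition curves. Means of 3–5 experiments in duplicate.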

[6] = molecular target: T2, Neuronal acetylcholine receptor subunit alpha-7 (Homo sapiens, UniProt P36544); test: Antagonist activity at human alpha7 nAChR expressed in HEK293 cells co-expressing Ric-3/NACHO assessed as inhibition of ACh-induced calcium mobilization measured up to 90 secs in presence of PNU-120596 by FLIPR assay; format: cell-based
In short: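 Human α7 nAChR stably co-expressed with Ric-3/NACHO in HEK293 cells. Antagonist mode in the Ca2+/Fluo-4 assay: test ligand inhibits acetylcholine at EC70–EC90, with 3 μM PNU-120596 in the buffer. IC50 came from concentration-inhibition curves. Means of 3–5 experiments run in duplicate.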

[7] = molecular target: T2, Neuronal acetylcholine receptor subunit alpha-7; test: Agonist activity at human alpha7 nAChR expressed in HEK293 cells co-expressing Ric-3/NACHO assessed as induction of calcium mobilization measured up to 90 secs in presence of PNU-120596 by FLIPR assay; format: cell-based
In short: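 Human α7 nAChR stably co-expressed with Ric-3 and NACHO in HEK293 cells, Ca2+/Fluo-4 fluorescence assay. Assay buffer held 3 μM PNU-120596 (α7 PAM) to slow desensitization. Agonist concentration-response curves gave EC50 and Rmax. Means of 3–5 experiments run in duplicate.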

Rattus norvegicus [8] = species on record: Rattus norvegicus; test: Selectivity ratio of Ki for rat alpha4beta4 nAChR to Ki for rat alpha4beta2 nAChR
Rattus norvegicus [9] = species on record: Rattus norvegicus; test: Selectivity ratio of Ki for rat alpha3beta4 nAChR to Ki for rat alpha4beta2 nAChR
[10] = molecular target: Neuronal acetylcholine receptor; alpha4/beta2 (Rattus norvegicus) (UniProt P09483+P12390); test: Potency index, ratio of DHbetaE Ki to test compound Ki for rat alpha4beta2 nAChR; format: protein-complex assay
[11] = molecular target: T2, Neuronal acetylcholine receptor subunit alpha-7; test: Agonist activity at human alpha7 nAChR expressed in HEK293 cells co-expressing Ric-3/NACHO assessed as induction of calcium mobilization at 0.3 to 3 uM measured up to 90 secs in presence of PNU-120596 by FLIPR assay; format: cell-based
[12] = molecular target: T2, Neuronal acetylcholine receptor subunit alpha-7; test: Agonist activity at human alpha7 nAChR expressed in HEK293 cells co-expressing Ric-3/NACHO assessed as induction of calcium mobilization at >= 10 uM measured up to 90 secs in presence of PNU-120596 by FLIPR assay; format: cell-based
[13] = molecular target: T2, Neuronal acetylcholine receptor subunit alpha-7; test: Agonist activity at human alpha7 nAChR expressed in HEK293 cells co-expressing Ric-3/NACHO assessed as induction of calcium mobilization at 30 uM measured up to 90 secs in presence of PNU-120596 by FLIPR assay; format: cell-based

Neuronal acetylcholine receptor; alpha4/beta2, sequence (P09483 whole entry): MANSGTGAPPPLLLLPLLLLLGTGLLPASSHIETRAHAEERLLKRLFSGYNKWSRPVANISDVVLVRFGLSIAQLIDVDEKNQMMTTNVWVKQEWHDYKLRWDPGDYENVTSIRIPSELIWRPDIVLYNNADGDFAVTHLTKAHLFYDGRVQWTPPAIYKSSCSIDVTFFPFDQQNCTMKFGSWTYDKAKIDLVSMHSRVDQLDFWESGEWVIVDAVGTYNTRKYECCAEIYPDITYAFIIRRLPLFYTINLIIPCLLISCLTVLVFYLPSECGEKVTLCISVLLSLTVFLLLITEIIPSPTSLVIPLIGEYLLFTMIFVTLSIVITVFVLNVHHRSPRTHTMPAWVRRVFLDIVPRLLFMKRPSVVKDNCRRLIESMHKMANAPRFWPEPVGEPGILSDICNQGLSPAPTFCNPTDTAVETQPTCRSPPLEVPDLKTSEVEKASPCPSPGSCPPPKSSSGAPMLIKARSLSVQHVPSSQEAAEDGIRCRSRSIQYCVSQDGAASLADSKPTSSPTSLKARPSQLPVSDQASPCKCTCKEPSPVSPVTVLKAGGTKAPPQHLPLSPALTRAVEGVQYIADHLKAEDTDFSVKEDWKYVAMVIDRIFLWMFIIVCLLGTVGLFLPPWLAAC
Neuronal acetylcholine receptor; alpha4/beta2, sequence (P12390 whole entry): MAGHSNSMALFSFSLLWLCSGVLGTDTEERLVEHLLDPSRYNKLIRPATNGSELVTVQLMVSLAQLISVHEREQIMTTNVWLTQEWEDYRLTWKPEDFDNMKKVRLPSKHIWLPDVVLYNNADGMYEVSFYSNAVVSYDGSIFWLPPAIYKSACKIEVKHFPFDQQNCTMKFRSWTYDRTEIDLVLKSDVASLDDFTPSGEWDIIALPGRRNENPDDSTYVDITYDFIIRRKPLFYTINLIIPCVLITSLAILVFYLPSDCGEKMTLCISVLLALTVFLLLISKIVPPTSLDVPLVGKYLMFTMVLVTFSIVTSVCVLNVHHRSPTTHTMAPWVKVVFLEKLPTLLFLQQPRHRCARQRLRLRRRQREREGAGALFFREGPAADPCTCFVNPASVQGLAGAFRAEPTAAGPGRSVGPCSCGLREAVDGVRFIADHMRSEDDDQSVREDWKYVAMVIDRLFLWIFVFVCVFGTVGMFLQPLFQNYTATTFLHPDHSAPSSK
Neuronal acetylcholine receptor; alpha4/beta4, sequence (P09483 whole entry): as the sequence (P09483 whole entry) above
Neuronal acetylcholine receptor; alpha4/beta4, sequence (P12392 whole entry): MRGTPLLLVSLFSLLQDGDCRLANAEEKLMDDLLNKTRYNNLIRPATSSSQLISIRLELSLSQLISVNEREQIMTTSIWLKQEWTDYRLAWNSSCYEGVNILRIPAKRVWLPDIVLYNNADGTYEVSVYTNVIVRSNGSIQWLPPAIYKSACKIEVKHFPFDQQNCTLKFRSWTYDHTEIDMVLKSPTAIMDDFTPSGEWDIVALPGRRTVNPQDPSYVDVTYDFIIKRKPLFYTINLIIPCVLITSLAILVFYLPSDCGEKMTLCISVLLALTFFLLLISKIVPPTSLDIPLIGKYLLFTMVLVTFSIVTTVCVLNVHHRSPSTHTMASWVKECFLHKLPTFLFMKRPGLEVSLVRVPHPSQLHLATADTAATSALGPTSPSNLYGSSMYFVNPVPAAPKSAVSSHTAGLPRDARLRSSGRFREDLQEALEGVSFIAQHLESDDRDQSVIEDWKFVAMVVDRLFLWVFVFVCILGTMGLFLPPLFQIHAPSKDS
T1 sequence (P04757 whole entry): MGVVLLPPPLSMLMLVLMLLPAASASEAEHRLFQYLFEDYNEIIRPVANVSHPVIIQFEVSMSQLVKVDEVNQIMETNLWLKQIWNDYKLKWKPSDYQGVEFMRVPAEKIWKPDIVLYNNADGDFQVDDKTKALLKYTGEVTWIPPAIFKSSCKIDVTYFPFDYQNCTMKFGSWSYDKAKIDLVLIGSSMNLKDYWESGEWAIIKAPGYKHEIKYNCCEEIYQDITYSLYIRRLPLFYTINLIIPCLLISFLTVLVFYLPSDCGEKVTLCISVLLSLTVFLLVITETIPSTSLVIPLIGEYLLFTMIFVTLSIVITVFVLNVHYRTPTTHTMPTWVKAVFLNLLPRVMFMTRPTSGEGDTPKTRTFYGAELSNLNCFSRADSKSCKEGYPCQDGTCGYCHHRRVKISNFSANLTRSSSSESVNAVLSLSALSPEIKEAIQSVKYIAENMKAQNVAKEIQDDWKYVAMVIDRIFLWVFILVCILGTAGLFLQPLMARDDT
T1 sequence (P12392 whole entry): as the sequence (P12392 whole entry) above
Nicotinic acetylcholine receptor alpha-4/beta-2, sequence (Q9ERK7 whole entry): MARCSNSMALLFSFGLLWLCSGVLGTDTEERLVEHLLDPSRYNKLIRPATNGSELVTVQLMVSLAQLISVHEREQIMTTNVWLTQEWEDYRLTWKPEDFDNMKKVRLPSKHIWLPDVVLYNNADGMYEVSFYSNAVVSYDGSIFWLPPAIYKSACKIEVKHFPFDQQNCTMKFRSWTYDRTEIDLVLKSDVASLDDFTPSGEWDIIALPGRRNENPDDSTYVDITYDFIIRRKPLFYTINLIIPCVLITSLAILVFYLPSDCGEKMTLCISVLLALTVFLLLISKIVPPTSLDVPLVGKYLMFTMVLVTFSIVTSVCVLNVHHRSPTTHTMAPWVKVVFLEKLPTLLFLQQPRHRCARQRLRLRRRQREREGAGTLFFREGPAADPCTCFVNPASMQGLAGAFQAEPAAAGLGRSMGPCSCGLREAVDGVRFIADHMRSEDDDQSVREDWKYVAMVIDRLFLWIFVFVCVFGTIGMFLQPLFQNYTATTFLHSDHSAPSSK
Nicotinic acetylcholine receptor alpha-4/beta-2, sequence (Q8R493 whole entry): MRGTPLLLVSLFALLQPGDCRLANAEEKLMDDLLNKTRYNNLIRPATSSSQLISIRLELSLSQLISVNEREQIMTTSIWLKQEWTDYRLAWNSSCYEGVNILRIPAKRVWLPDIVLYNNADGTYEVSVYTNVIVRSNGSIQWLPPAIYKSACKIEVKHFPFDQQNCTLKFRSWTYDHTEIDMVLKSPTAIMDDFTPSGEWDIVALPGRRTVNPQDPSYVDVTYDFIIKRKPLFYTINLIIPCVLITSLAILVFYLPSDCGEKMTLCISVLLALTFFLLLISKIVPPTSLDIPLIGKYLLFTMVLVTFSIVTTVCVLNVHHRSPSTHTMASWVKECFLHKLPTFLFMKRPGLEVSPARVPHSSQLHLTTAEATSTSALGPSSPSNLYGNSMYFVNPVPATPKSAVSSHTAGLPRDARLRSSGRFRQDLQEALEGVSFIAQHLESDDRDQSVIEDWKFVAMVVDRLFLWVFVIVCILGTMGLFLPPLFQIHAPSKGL
T2 sequence (P36544 whole entry): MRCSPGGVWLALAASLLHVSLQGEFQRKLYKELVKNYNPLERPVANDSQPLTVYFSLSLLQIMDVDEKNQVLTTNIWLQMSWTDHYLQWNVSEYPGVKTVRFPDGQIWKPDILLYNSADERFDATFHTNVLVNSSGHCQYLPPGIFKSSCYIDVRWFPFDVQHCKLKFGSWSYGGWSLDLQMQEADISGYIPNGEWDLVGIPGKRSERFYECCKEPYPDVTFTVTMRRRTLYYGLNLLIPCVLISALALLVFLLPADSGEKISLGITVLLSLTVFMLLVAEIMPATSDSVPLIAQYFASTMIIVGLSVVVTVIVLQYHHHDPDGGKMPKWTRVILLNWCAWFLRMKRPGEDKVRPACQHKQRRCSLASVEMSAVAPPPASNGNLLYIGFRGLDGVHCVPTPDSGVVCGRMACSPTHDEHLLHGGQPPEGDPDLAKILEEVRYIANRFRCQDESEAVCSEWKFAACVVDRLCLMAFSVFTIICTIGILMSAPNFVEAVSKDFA

Structure (SMILES)	Ki [1]	Ki [2]	Ki [3]	IC50 [4]	IC50 [5]	IC50 [6]	EC50 [7]	Ratio Ki (Rattus norvegicus [8])	Ratio Ki (Rattus norvegicus [9])	Ratio Ki [10]	Activity [11]	Activity [12]	Activity [13]
COc1ccc(CC2c3cc(OC)c(OC)cc3CCN2C)cc1OC (stereo not given) [LAUDANOSINE]	100 µM	> 100 µM	> 100 µM	> 100 µM	> 100 µM	> 100 µM	> 100 µM						
COc1ccc2c(c1)CCN1CCCC21 (stereo not given)	25 µM	100 µM	> 100 µM	> 100 µM	100 µM	> 100 µM	> 100 µM						
COc1cc2c(cc1O)CN(C)CC2			100 µM	100 µM		> 100 µM	> 100 µM						
COc1cc2c(cc1OCc1ccccc1)C1CCCN1CC2 (stereo not given)	50 µM	300 µM	300 µM	> 100 µM	50 µM	11 µM							
COc1cc2c(cc1OCc1ccccc1)CCN1CCCC21 (stereo not given)	6.3 µM	300 µM	100 µM	100 µM	30 µM	5.7 µM							
C[N+]12CCCC1c1cc3c(cc1CC2)OCO3 (stereo not given)	0.14 µM	50 µM	30 µM	30 µM	0.52 µM		2.6 µM	360	210	5			
COc1cc2c(cc1OC)[C@H]1CCC[N+]1(C)CC2 (stereo not given in full)	2.4 µM	25 µM	25 µM	> 100 µM	7.2 µM		5.1 µM						
COc1cc2c(cc1OCc1ccccc1)CC[N+]1(C)CCCC21 (stereo not given)	2.1 µM	300 µM	300 µM	300 µM	3.1 µM						Dose-dependent effect	inactive	
COc1cc2c(cc1OCc1ccccc1)C1CCC[N+]1(C)CC2 (stereo not given)	11 µM	300 µM	300 µM	300 µM	5.7 µM						Dose-dependent effect	inactive	
COc1cc2c(cc1OC)[C@H]1CCCN1CC2	2.5 µM	100 µM	100 µM	> 100 µM	16 µM	> 100 µM	> 100 µM						
CC[N+]1(C)CCc2cc(OC)c(OC)cc2C1 (stereo not given)	9.7 µM	> 300 µM	> 300 µM	> 300 µM	11 µM								Active
COc1ccc2c(c1)CCN(C)C2	2.6 µM	25 µM	100 µM	> 100 µM	6.2 µM	> 100 µM	> 100 µM						
COc1cc2c(cc1OC)C1CCCN1CC2 (stereo not given)	4.6 µM		100 µM		30 µM	> 100 µM	> 100 µM						
C[N+]12CCCC1c1ccccc1CC2 (stereo not given)	17 µM	25 µM	50 µM	> 100 µM	50 µM		2.2 µM						
COc1cc2c(cc1OCc1ccccc1)CCN(C)C2	2.9 µM	300 µM	300 µM	100 µM	24 µM	30 µM							
COc1ccc2c(c1)C1CCCN1CC2 (stereo not given)	1.4 µM	3.3 µM	100 µM	> 100 µM	9.1 µM								Active
CN1CCc2cc3c(cc2C1)OCO3	17 µM					> 100 µM	> 100 µM						
COc1cc2c(cc1OC)C[N+](C)(C)CC2	0.63 µM	50 µM	100 µM	> 300 µM	11 µM		9 µM						
c1ccc2c(c1)CCN1CCCC21 (stereo not given)	8.5 µM	100 µM	100 µM	> 100 µM	15 µM	100 µM							

Structure (SMILES)	Ki [1]	Ki [2]	Ki [3]	IC50 [4]	IC50 [5]	IC50 [6]	EC50 [7]	Ratio Ki (Rattus norvegicus [8])	Ratio Ki (Rattus norvegicus [9])	Ratio Ki [10]	Activity [11]	Activity [12]	Activity [13]
c1c2c(cc3c1OCO3)[C@@H]1CCCN1CC2	4.5 µM	100 µM	> 100 µM	> 100 µM	30 µM								Active
COc1cc2c(cc1O)C[N+](C)(C)CC2	0.4 µM	8.9 µM	25 µM	> 100 µM	1.2 µM		0.99 µM						
COc1cc2c(cc1OC)C1CCC[N+]1(C)CC2 (stereo not given)	2.4 µM	30 µM	50 µM	100 µM	30 µM		7.5 µM						
COc1ccc2c(c1)CC[N+](C)(C)C2	0.68 µM	1.5 µM	9.3 µM	> 100 µM	1.4 µM		4.4 µM						
COc1ccc2c(c1)C1CCC[N+]1(C)CC2 (stereo not given)	0.23 µM	0.92 µM	9.3 µM	50 µM	1.8 µM		1.2 µM						
COc1cc2c(cc1OC)C[N+](C)(Cc1ccccc1)CC2 (stereo not given)	30 µM	> 300 µM	300 µM	> 300 µM	30 µM	2 µM							
C[N+]1(C)CCc2cc3c(cc2C1)OCO3	0.38 µM	30 µM	50 µM	> 300 µM	12 µM		2.6 µM	80	130				
C=CC[N+]1(C)CCc2cc(OC)c(OC)cc2C1 (stereo not given)	30 µM	300 µM	> 300 µM	> 300 µM	30 µM	> 100 µM	> 100 µM						
COc1cc2c(cc1OCc1ccccc1)CN(C)CC2	15 µM	300 µM	300 µM	> 300 µM	23 µM	30 µM							
COC1CC=C2CCN3CCC4=C(CC(=O)OC4)[C@]23C1 (stereo not given in full)	0.65 µM	25 µM	100 µM	100 µM	0.6 µM	100 µM							
c1c2c(cc3c1OCO3)C1CCCN1CC2 (stereo not given)	0.5 µM	9.3 µM	> 100 µM		2.3 µM								Active
CCC[N+]1(C)CCc2cc(OC)c(OC)cc2C1 (stereo not given)	14 µM	300 µM	300 µM	> 300 µM	30 µM	> 100 µM	> 100 µM						
COc1cc2c(cc1OC)[C@@H]1CCCN1CC2	> 100 µM	> 100 µM	> 100 µM	> 100 µM	> 100 µM	> 100 µM	> 100 µM						
COc1ccc2c(c1)CC[N+]1(C)CCCC21 (stereo not given)	3.6 µM	12 µM	25 µM	100 µM	30 µM		5.2 µM						
COc1cc2c(cc1OCc1ccccc1)C[N+](C)(C)CC2	4.5 µM	17 µM	30 µM	> 300 µM	30 µM							inactive	
COc1cc2c(cc1OC)CN(C)CC2						> 100 µM	> 100 µM						
COc1cc2c(cc1OC)[C@@H]1CCC[N+]1(C)CC2 (stereo not given in full)	25 µM	7.5 µM	25 µM	> 100 µM	> 100 µM		6.5 µM						
C[N+]12CCC[C@H]1c1cc3c(cc1CC2)OCO3 (stereo not given in full)	25 µM	25 µM	25 µM	> 100 µM	> 100 µM		5.4 µM						
